High-throughput results from PubChem.
Most compounds without a hit are left out; they make up all but 2.9% or so of the library.
Calb FLC: C. albicans growth modulation with fluconazole | C. albicans CaCi-2 (fluconazole-resistant clinical isolate) + fluconazole, Alamar Blue growth, 48 h | 0.57% of 300,000 active | growth inhibition, % (no concentration beside the values) | AID 1979;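 active = growth inhibition above about 58% in most replicates, limit read from the data, passing the limit was not always enough; inconclusive = exactly half the replicates above a set limit; inactive = most replicates below a set limit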;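 note: all wells also contain fluconazole at 8 µg/ml as a sub-toxic cotreatment; 0% = median of DMSO wells and 100% = median of geldanamycin control wells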
Efflux pump inh: inhibitors of Candida antifungal efflux pumps expressed in yeast; S. cerevisiae Candida pump triplex, Nile Red efflux; inhibition, % at 10 µM; AID 485275; 0.44% of 330,000 active;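 active = plate passing quality check with inhibition over a set limit, or well fluorescence over plate mean plus 4 SD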;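 note: Nile Red retained in pooled yeast measured as flow cytometry median fluorescence; 0% = buffer negative control and 100% = Enniatin B positive control; higher means more Nile Red kept so more efflux inhibition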
GalR3 antag: human GalR3 antagonism | HEK293 GalR3-CNG cAMP membrane potential fluorescence; galR3 body fused to GalR1 C-terminus | 0.44% of 360,000 active | inhibition, % at 3 µM | AID 651719;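 active = inhibition above the screen-wide average plus 3 SD, cut at about 13% in these data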;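 note: forskolin and galanin both at EC90 stimulate the cells; cAMP rise reported by CNG channel membrane potential dye signal; 0% = forskolin plus galanin with DMSO and 100% = forskolin alone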
Target sequence (O60755 1-299 limits assumed): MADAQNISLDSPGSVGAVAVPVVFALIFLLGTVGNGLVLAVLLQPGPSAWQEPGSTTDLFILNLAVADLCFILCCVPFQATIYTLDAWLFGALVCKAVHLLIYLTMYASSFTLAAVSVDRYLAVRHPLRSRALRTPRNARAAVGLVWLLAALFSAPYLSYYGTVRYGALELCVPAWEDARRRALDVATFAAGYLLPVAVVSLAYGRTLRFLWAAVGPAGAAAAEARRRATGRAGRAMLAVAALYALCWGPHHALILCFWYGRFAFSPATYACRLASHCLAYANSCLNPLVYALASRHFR
MC4R barr agon: activates human MC4R beta-arrestin recruitment. P32245. U2OS MC4R beta-arrestin complementation, luminescence; percent of melanotan II response, DMSO zero. activation, % at 8.9 µM. 0.98% of 360,000 active. AID 540308;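 active = activation above a per-plate cutoff, the mean activation of sample wells on that plate plus 3 SD, cut at about 8% in these data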
Target sequence (P32245 whole entry, looked up): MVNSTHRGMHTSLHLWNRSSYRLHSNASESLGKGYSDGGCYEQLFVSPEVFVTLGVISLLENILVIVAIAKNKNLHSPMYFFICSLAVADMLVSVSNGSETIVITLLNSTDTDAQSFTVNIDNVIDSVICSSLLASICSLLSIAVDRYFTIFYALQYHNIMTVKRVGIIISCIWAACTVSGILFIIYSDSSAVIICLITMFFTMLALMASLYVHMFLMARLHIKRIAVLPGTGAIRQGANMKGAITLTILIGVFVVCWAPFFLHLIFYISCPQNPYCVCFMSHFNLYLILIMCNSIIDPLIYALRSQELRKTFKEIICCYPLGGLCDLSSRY
H9c2 TAG inh: inhibitors of triacylglycerol accumulation; H9c2 cells, Nile Red lipid (TAG) fluorescence; cells loaded with 200 µM oleic acid; inhibition, % at 12.5 µM; 0.66% of 230,000 active; AID 651582;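 active = pattern-corrected inhibition of lipid staining of at least 50% with the nuclear-stain viability signal not falling by more than 50%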;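 note: 0% = DMSO wells and 100% = triacsin C control wells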
MC4R antagonist: antagonists of human melanocortin 4 receptor (MC4R). P32245. MC4R-expressing cells, MTII-stimulated cAMP, LANCE TR-FRET. inhibition, % at 6.5 µM. 0.48% of 360,000 active. AID 540295;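 active = inhibition above its plate's cutoff, the mean of tested wells on that plate plus 3 SD, cut at about 29% in these data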;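 note: 0% = Melanotan II alone and 100% = Melanotan II plus saturating MCL0020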
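Assay system: U2OS-MC4R stable cell line; Also added: Melanotan II; Technique: Eu-cAMP/anti-cAMP TR-FRET, emission 671 nm; Times: 30-min compound, 1-h challenge, 1-h detection, room temperature.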
* = called active by the depositor; ? = inconclusive; / = no result shown; ! = not confirmed by another sample.

SMILES	Calb FLC	Efflux pump inh	GalR3 antag	MC4R barr agon	H9c2 TAG inh	MC4R antagonist
CCOC(=O)CN(C(=O)CSc1nnc2c(n1)[nH]c1ccc(F)cc12)c1ccccc1	-5	0	-1	1	-1	3
COC(=O)[C@]12C[C@H](CC(=O)NCC3CCCCC3)C(=O)N(Cc3ccccc3)C1=C[C@H](C1CCCC1)O[C@@H]2C	/	/	-5	/	/	/
O=C(Cn1c(=O)oc2cc(S(=O)(=O)N3CCCC3)ccc21)Nc1ccccn1	/	/	6	-1	2	11
Cc1cn([C@H]2C[C@H](O)[C@@H](/C=C/C(=O)NCCN3CCOCC3)O2)c(=O)[nH]c1=O	/	/	-4	/	/	/
CCOc1ccc(NC(=O)CCC(=O)N/N=C/c2ccc3c(c2)OCO3)cc1	111*	0	-3	-1	3	5
CCN(CC)S(=O)(=O)c1cc(OC)ccc1N=Nc1ccc(O)c2ncccc12	86*	0	-6	-3	/	1
CC1(C)CC(=O)C(C=Nc2cc(C(=O)c3ccccc3)ccc2N)=C(O)C1	7	0	-4	-3	5	3
COCCNC(=O)NC12CC3CC(CC(C3)C1)C2	95*	0	-6	-2	3	2
CNc1ccc(OC)cc1-n1cnc(-c2ccc([N+](=O)[O-])cc2)c1	101*	0	-12	0	/	7
CCOc1cc(N2CCOCC2)c(OCC)cc1NC(=O)COC(=O)CCOc1ccc(C(C)(C)C)cc1	0	0	-2	-3	-4	1
COc1ccc(OC2C(=O)N(CCc3ccc(OC)c(OC)c3)C2c2ccc3c(c2)OCO3)cc1 (configuration not stated)	-3	0	0	3	4	23
COC(=O)Cc1ccc(NC(=O)c2ccc(C(C)(C)C)cc2)cc1	-16	0	11	-1	72*	8
CC(C)CCNC(=O)c1c[nH]c2ccc(S(=O)(=O)N3CCOCC3)cc2c1=O	16	0	-2	-3	/	5
COCCn1c(=O)[nH]c(=O)c2cc(C(=O)c3cc(Cl)ccc3O)cnc21	89*	0	/	1	8	2
Cc1cccc(NC(=O)CCSc2ccccc2)c1C	-17	0	-7	8.7*	-2	8
Cc1ccc(OCC(=O)Nc2ccc(O)c(-c3nc4ccccc4o3)c2)cc1	-3	0	-1	8.6*	30	2
N#Cc1cccc2c1-c1ccccc1/C2=N/NC(N)=S	-9	0	/	17*	/	-47
O=C(Cc1ccc(Cl)cc1)NNC(=S)NC(=O)c1cccs1	109*	0	-4	-3	4	0
COc1ccc(CC(N)c2csc(NC(=O)Nc3ccc(OC)cc3)n2)cc1 (configuration not stated)	/	/	-7	1	25	7
Cc1ccc(C(=O)CN2/C(=C(\O)c3ccccc3)C(=O)c3ccccc3S2(=O)=O)c(C)c1	16	0	/	12*	/	-3
O=C(O/N=C1/CCSc2ccccc21)c1ccc(F)cc1	117*	0	/	6	/	3
O=C(Nc1ccc(Cl)cc1)c1csc([C@@H]2O[C@H](CO)[C@@H](O)[C@H]2O)n1	/	/	-2	-1	-2	5
Cc1ccc(SCC(=O)Nc2ccc(-c3nc4ccccc4[nH]3)cc2)cc1	-3	1	1	8.3*	/	5
O=C(CN1CCCC1)Nc1ccc(-c2nc3cc(NC(=O)CN4CCCC4)ccc3o2)cc1	?	0	-9	-1	52*	-4
COc1ccc(NC(=O)NC(C)c2ccccc2)cc1 (configuration not stated)	100*	0	2	0	-3	7
SMILES	Calb FLC	Efflux pump inh	GalR3 antag	MC4R barr agon	H9c2 TAG inh	MC4R antagonist
COc1ccc(C(=O)OCC(=O)Nc2ccc(Cl)cn2)cc1	-16	0	-5	8.8*	-11	3
CC1(C(=O)NS(=O)(=O)c2ccccc2)CCN1C(=O)CC1CC1 (configuration not stated)	/	/	-9	1	-4	6
Cc1ccc(C(O)(C(=O)NN(C(=O)c2ccccc2)c2ccccc2)c2ccc(C)cc2)cc1	10	0	-5	8.3*	/	5
Nc1c(C(=O)NCc2ccc3c(c2)OCO3)nnn1Cc1cccc(F)c1	-13	0	1	-1	-11	1
O=C(Nc1cc(Br)ccc1O)C1CC(c2ccccc2Cl)=NO1 (configuration not stated)	-1	0	-7	8.6*	/	5
Cc1nn(-c2ccccc2)c2nc(-c3ccccc3)cc(C(=O)N3CCOCC3)c12	22	0	-6	-2	31	-2
O=c1c2ccc(Cl)cc2nc(-c2ccc([N+](=O)[O-])cc2)n1O	87*	0	-4	-1	/	2
CC1CCCCN1S(=O)(=O)c1csc(C(N)=O)c1 (configuration not stated)	-13	0	3	2	/	1
O=C(c1cccc(C(F)(F)F)c1)N1CCc2c([nH]c3ccccc23)C1C(F)(F)F (configuration not stated)	23	0	0	8.8*	21	10
C/C(N)=C(/C#N)C(=O)COC(=O)c1cc(-c2ccc(Br)cc2)nc2ccccc12	-7	0	-6	8.4*!	27	24
C[C@H]1CN([C@@H](C)CO)C(=O)CCCn2cc(nn2)CO[C@@H]1CN(C)C(=O)c1ccncc1	/	/	-4	-2	11	-5
Cc1cc(C)c(S(=O)(=O)NC2CC3CCC2C3)c(C)c1 (configuration not stated)	0	0	-4	8.5*	/	19
CC1(C)Oc2cc3oc(=O)ccc3c3c2C2C1CCC(C)(O3)C2O (configuration not stated)	/	/	-6	-1	/	-5
Cc1cc(C)c2cc(C#N)c(N3CCCC3)nc2c1	/	0	2	-1	0	10
O=[N+]([O-])c1ccc(Br)c(CN2CCN(c3ncc(Cc4ccccc4)cn3)CC2)c1	/	/	-3	/	/	/
CCC1Cc2[nH][nH]c(=O)c2C(CC)O1 (configuration not stated)	/	/	-5	/	/	/
N#Cc1ccc(-c2cccs2)nc1SCc1cccnc1	17	0	-5	-2	53*	-22
CC1=C/C(=N\OS(=O)(=O)c2ccccc2)C(C(C)C)=CC1=O	/	0	/	31*	/	45*
COc1ccc(NC(=O)c2ccco2)cc1NC(=O)c1ccccc1F	2	0	-2	9.4*	/	3
CC1(C(=O)Nc2ccc(F)c(Cl)c2)Cc2c(-c3ccccc3)ccnc2O1 (configuration not stated)	/	/	-1	3	10	9
COC(=O)c1[nH]c2cc(C)ccc2c1NC(=O)CN1CCc2cc(OC)c(OC)cc2C1	100*	0	/	1	-28	-1
CC(=O)c1ccc(NC(=O)c2cccc(NC(=O)c3ccccc3)c2)cc1	-5	0	-2	8.4*	/	1
Cc1ccccc1CN1[C@@H](C)[C@H](c2ccccc2)Oc2cccc(N3CCCC(C)C3)c2S1(=O)=O (some centres not stated)	/	/	0	/	/	/
